Here are results for 46 molecules from ChEMBL document CHEMBL1140686, “Indanylacetic acids as PPAR-delta activator insulin sensitizers” (Bioorg Med Chem Lett, 2007).

What is called EC50 is the midpoint of the concentration-response curve.

Test [1] addresses T1, Peroxisome proliferator-activated receptor alpha (Homo sapiens, UniProt Q07869).
T1 sequence (Q07869 whole entry): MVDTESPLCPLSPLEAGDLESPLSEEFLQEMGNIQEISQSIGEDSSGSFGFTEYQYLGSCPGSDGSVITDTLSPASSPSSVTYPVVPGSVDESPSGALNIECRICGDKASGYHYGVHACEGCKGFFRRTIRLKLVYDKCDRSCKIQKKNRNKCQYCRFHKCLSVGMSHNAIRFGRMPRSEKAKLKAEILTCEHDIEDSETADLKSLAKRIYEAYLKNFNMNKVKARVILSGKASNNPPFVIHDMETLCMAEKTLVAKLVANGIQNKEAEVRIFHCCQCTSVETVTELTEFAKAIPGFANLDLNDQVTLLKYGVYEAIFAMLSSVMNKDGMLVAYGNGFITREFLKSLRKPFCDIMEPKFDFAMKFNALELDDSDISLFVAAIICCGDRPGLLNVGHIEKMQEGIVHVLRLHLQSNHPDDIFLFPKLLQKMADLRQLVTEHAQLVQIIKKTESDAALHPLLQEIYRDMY
The experiment in a line: Agonist activity at PPARalpha by FRET assay. The class given is functional. The gist of the method: (§1)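 FRET coactivator-recruitment assay run with the PPAR-δ ligand binding domain (GST-tagged human PPAR-δ LBD) and separately with the PPAR-α ligand binding domain. Compounds were incubated with europium-labelled anti-GST antibody, biotinylated TRAP220 coactivator protein and streptavidin-labelled APC. Read in a fluorimeter at excitation 340 nm and emission 615 and 665 nm.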

Test [2] has as its system 3T3-L1. Nature of the test: Induction of insulin receptor in mouse 3T3L1 cells assessed as insulin sensitizing activity. Type of test: functional, cell-based. Conditions: for EC50: Mus musculus, 3T3-L1. The gist of the method: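 3T3-L1 preadipocytes grown about 1 week to 2 days post-confluence, then exposed 2 days to compound plus 0.5 µM IGF-1 in DMEM/10% FBS/2 mM glutamine/pen-strep, then 4 days in plain medium. Cells bound 0.1 nM [125I]insulin ± 100 nM unlabeled insulin for 1 h at room temperature, were washed and lysed in 1 N NaOH, then gamma-counted. EC50 taken where a plateau was reached; percent maximal stimulation recorded.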

The species named for test [3] is Homo sapiens. Nature of the test: Selectivity for PPARdelta over PPARalpha. The gist of the method:
as §1

Some results are limits rather than exact numbers.

As for `CCc1ccc(-c2nc(C)c(CCOc3ccc4c(c3)CC[C@H]4CC(=O)O)n2C)cc1`, the EC50 in test [1] was 10000 nM; in test [2], 155 nM.
`Cc1oc(-c2ccc(F)cc2)nc1CCOc1ccc2c(c1)CC[C@H]2CC(=O)O`: the EC50 in test [1] amounted to 504 nM; in test [2] it was 354 nM.
Consider `Cc1cccc(-c2nc(CCOc3ccc4c(c3)CC[C@H]4CC(=O)O)c(C)s2)c1`, for which the EC50 was determined as 6790 nM in test [1] and 50 nM in test [2].
For `Cc1sc(-c2cccc(C(F)(F)F)c2)nc1CCOc1ccc2c(c1)CC[C@H]2CC(=O)O`, the EC50 in test [1] amounted to 10000 nM; in test [2], 45 nM.
For the molecule `COC(C(=O)O)C1CCc2cc(OCCc3nc(-c4ccccc4)oc3C)ccc21` (configuration not stated), in test [3], the Ratio EC50 is 0.15.
Consider `Cc1sc(-c2ccc(OC(F)(F)F)cc2)nc1CCOc1ccc2c(c1)CC[C@H]2CC(=O)O`, for which the figures for the EC50 in test [1] and in test [2] were 7940 nM and 225 nM, respectively.
In the case of `Cc1nc(-c2ccc(-c3ccccc3)cc2)n(C)c1CCOc1ccc2c(c1)CC[C@H]2CC(=O)O`, the values for the EC50 in test [1] and in test [2] were 10000 nM and 71 nM, respectively.
Consider `Cc1sc(-c2ccc(C(C)C)cc2)nc1CCOc1ccc2c(c1)CC[C@H]2CC(=O)O`, for which the EC50 in test [1] came out at 559 nM; in test [2], 25 nM.
In the case of `CCc1ccc(-c2nc(CCOc3ccc4c(c3)CC[C@H]4CC(=O)O)c(CC)o2)cc1`, the EC50 amounted to 2530 nM in test [1] and 35 nM in test [2].
The molecule `CCC(C(=O)O)C1CCc2cc(OCCc3nc(-c4ccccc4)oc3C)ccc21` (configuration not stated) showed an EC50 in test [1] of 130 nM. Besides, in test [3], the Ratio EC50 was found to be 0.22.
Consider `COc1cccc(-c2nc(CCOc3ccc4c(c3)CC[C@H]4CC(=O)O)c(C)o2)c1`, for which the EC50 in test [1] is 1890 nM; in test [2] it was 82 nM.
In test [1], `COc1ccc(-c2nc(C)c(CCOc3ccc4c(c3)CC[C@H]4CC(=O)O)n2C)cc1` gave an EC50 of 10000 nM. Also, in test [2], the Activity is listed as 41% and the EC50 is 5560 nM.
In the case of `Cc1oc(-c2ccc(C(C)(C)C)cc2)nc1CCOc1ccc2c(c1)CC[C@H]2CC(=O)O`, the EC50 in test [1] is 546 nM.
On to `CCc1ccc(-c2nc(CCOc3ccc4c(c3)CC[C@H]4CC(=O)O)c(C)n2C)cc1`, for which the EC50 in test [1] turned out to be 10000 nM; in test [2], 103 nM.
With `CCc1oc(-c2ccccc2)nc1CCOc1ccc2c(c1)CC[C@H]2CC(=O)O`, the figures for the EC50 in test [1] and in test [2] were 10000 nM and 186 nM, respectively.
In the same order, the values of `Cc1c(CCOc2ccc3c(c2)CC[C@H]3CC(=O)O)nc(-c2ccc(-c3ccccc3)cc2)n1C` are 10000 nM and 54 nM.
On to `Cc1oc(-c2cccc(C#N)c2)nc1CCOc1ccc2c(c1)CC[C@H]2CC(=O)O`, for which the EC50 in test [1] was found to be 10000 nM; in test [2], 164 nM.
As for `Cc1c(CCOc2ccc3c(c2)CC[C@H]3CC(=O)O)nc(-c2ccccc2)n1C`, the response in test [1] was half-maximal at 10000 nM (EC50). Moreover, in test [2], the Activity was found to be 55% and the EC50 turned out to be 608 nM.
Turning to `Cc1oc(-c2cccc(F)c2)nc1CCOc1ccc2c(c1)CC[C@H]2CC(=O)O`, the EC50 in test [1] came out at 1690 nM; in test [2], 371 nM.
Turning to `CCOc1ccc(-c2nc(CCOc3ccc4c(c3)CC[C@H]4CC(=O)O)c(C)s2)cc1`, the figures for the EC50 in test [1] and in test [2] were 10000 nM and 165 nM, respectively.
In the case of `CCc1ccc(-c2nc(CCOc3ccc4c(c3)CC[C@H]4CC(=O)O)c(C)o2)cc1`, the EC50 is 78 nM in test [1] and 27 nM in test [2].
With `Cc1oc(-c2ccccc2)nc1CCOc1ccc2c(c1)CC[C@H]2CC(=O)O`, the results for the EC50 in test [1] and in test [2] were 2460 nM and 231 nM, respectively.
Consider `Cc1oc(-c2ccccc2)nc1CCOc1ccc2c(c1)CCC2C(C)C(=O)O` (configuration not stated), for which a half-maximal response in test [1] (EC50) required 220 nM. Further, the Ratio EC50 in test [3] is 1.8.
For `Cc1sc(-c2ccc(F)cc2)nc1CCOc1ccc2c(c1)CC[C@H]2CC(=O)O`, the EC50 in test [1] turned out to be 2270 nM; in test [2], 544 nM.
In the same order, the values of `CCc1oc(-c2ccc(C)cc2)nc1CCOc1ccc2c(c1)CC[C@H]2CC(=O)O` are 1020 nM and 30 nM.
In the case of `Cc1sc(-c2ccccc2F)nc1CCOc1ccc2c(c1)CC[C@H]2CC(=O)O`, the concentration giving a half-maximal response (EC50) was 10000 nM in test [1] and 1620 nM in test [2].
Turning to `COc1ccc(-c2nc(CCOc3ccc4c(c3)CC[C@H]4CC(=O)O)c(C)s2)cc1`, the EC50 was found to be 3280 nM in test [1] and 166 nM in test [2].
As to `Cc1oc(-c2ccccc2)nc1CCOc1ccc2c(c1)CCC2CC(=O)O` (configuration not stated), it took 890 nM to reach a half-maximal effect in test [1] (EC50). Moreover, the Ratio EC50 in test [3] is 32.
`Cc1sc(-c2ccccc2)nc1CCOc1ccc2c(c1)CC[C@H]2CC(=O)O`: the EC50 was found to be 10000 nM in test [1] and 267 nM in test [2]. Also, the Activity in test [2] came to 60%.
On to `Cc1oc(-c2ccc(Cl)cc2)nc1CCOc1ccc2c(c1)CC[C@H]2CC(=O)O`, for which the EC50 amounted to 1190 nM in test [1] and 212 nM in test [2].
Turning to `Cc1ccc(-c2nc(CCOc3ccc4c(c3)CC[C@H]4CC(=O)O)c(C)s2)cc1`, the EC50 amounted to 594 nM in test [1] and 65 nM in test [2].
In the case of `O=C(O)C[C@@H]1CCc2cc(OCCc3nc(-c4ccccc4)oc3CCc3ccccc3)ccc21`, the EC50 in test [1] is 10000 nM; in test [2], > 3000 nM. Also, the Activity in test [2] is on record as 9%.
In the case of `Cc1cccc(-c2nc(CCOc3ccc4c(c3)CC[C@H]4CC(=O)O)c(C)o2)c1`, the EC50 worked out at 1150 nM in test [1] and 101 nM in test [2].
In the same order, the values of `Cc1sc(-c2ccc(Cl)cc2)nc1CCOc1ccc2c(c1)CC[C@H]2CC(=O)O` are 10000 nM and 970 nM.
As to `COc1cccc(-c2nc(CCOc3ccc4c(c3)CC[C@H]4CC(=O)O)c(C)s2)c1`, the figures for the EC50 in test [1] and in test [2] were 6960 nM and 32 nM, respectively.
As to `Cc1ccc(-c2nc(CCOc3ccc4c(c3)CC[C@H]4CC(=O)O)c(C)o2)cc1`, the figures for the EC50 in test [1] and in test [2] were 444 nM and 24 nM, respectively.
`COc1ccc(-c2nc(CCOc3ccc4c(c3)CC[C@H]4CC(=O)O)c(C)o2)cc1`: the values for the EC50 in test [1] and in test [2] were 798 nM and 29 nM, respectively.
Turning to `CCCc1oc(-c2ccccc2)nc1CCOc1ccc2c(c1)CC[C@H]2CC(=O)O`, the EC50 in test [1] came to 10000 nM. Besides, in test [2], the Activity is 32% and the EC50 is 3000 nM.
`Cc1oc(-c2ccc(C#N)cc2)nc1CCOc1ccc2c(c1)CC[C@H]2CC(=O)O`: the EC50 in test [1] stood at 9980 nM; in test [2], 301 nM.
With `Cc1sc(-c2ccc(-c3ccccc3)cc2)nc1CCOc1ccc2c(c1)CC[C@H]2CC(=O)O`, the EC50 stood at 10000 nM in test [1] and 270 nM in test [2].
Take `Cc1sc(-c2cccc(F)c2)nc1CCOc1ccc2c(c1)CC[C@H]2CC(=O)O`: the EC50 in test [1] worked out at 6530 nM; in test [2], 140 nM.
For the molecule `Cc1sc(-c2ccc3c(c2)OCO3)nc1CCOc1ccc2c(c1)CC[C@H]2CC(=O)O`, the EC50 is 1210 nM in test [1] and 66 nM in test [2].
Consider `Cc1nc(-c2ccccc2)n(C)c1CCOc1ccc2c(c1)CC[C@H]2CC(=O)O`, for which the figures for the EC50 in test [1] and in test [2] were 10000 nM and 5940 nM, respectively. Besides, the Activity in test [2] was found to be 19%.
`Cc1oc(-c2cccc(Cl)c2)nc1CCOc1ccc2c(c1)CC[C@H]2CC(=O)O`: the EC50 in test [1] turned out to be 1570 nM; in test [2] it was 200 nM.
Take `COc1ccc(-c2nc(CCOc3ccc4c(c3)CC[C@H]4CC(=O)O)c(C)n2C)cc1`: in test [1], the EC50 amounted to 10000 nM. In addition, in test [2], the Activity is on record as 56% and the EC50 is 644 nM.
Consider `Cc1oc(-c2ccc(C(C)C)cc2)nc1CCOc1ccc2c(c1)CC[C@H]2CC(=O)O`, for which the EC50 amounted to 300 nM in test [1] and 33 nM in test [2].
